# Laboratory results reported in article PMC2862812 (Biochimica et biophysica acta, 2009).
# Where no end group is shown, it is not given here.
# Test: Tryptophan fluorescence of peptides in phosphate buffer without lipid
# Format: physicochemical
# Settings: no lipid; from fluorescence and CD
# How it was run: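 7 μM peptide in buffer without liposomes, pH 8 or 4 (adjusted with dilute NaOH/HCl), temperature-controlled. Trp emission 310–450 nm, excitation 295 nm, slits 2–4/2 nm; CD spectra recorded in parallel.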
molecule,measurement,value
AAEQNPIYWARYADWLFTTPLLLLELALLVDADEGT [D25E],State of the peptide in aqueous solution (solubility / aggregation),remain soluble and monomeric in solution
AAEQNPIYWARYADWLFTTPLLLLALALLVDADEGT [D25A],State of the peptide in aqueous solution (solubility / aggregation),"probably, more aggregated in solution"
AAEQNPIYWARYAEWLFTTPLLLLDLALLVDADEGT [D14E],State of the peptide in aqueous solution (solubility / aggregation),remain soluble and monomeric in solution
AAEQNPIYWARYADWLFTDLPLLLLDLLALLVDADEGT [3D],State of the peptide in aqueous solution (solubility / aggregation),aggregated state of the peptide in solution even at low concentrations
"CC[C@H](C)[C@H](NC(=O)[C@@H]1CCCN1C(=O)[C@H](CC(N)=O)NC(=O)[C@H](CCC(N)=O)NC(=O)[C@H](CCC(=O)O)NC(=O)[C@H](C)NC(=O)[C@H](C)N)C(=O)N[C@@H](Cc1ccc(O)cc1)C(=O)N[C@@H](Cc1c[nH]c2ccccc12)C(=O)N[C@@H](C)C(=O)N[C@@H](CCCNC(=N)N)C(=O)N[C@@H](Cc1ccc(O)cc1)C(=O)N[C@@H](C)C(=O)N[C@@H](CC(=O)O)C(=O)N[C@@H](Cc1c[nH]c2ccccc12)C(=O)N[C@@H](CC(C)C)C(=O)N[C@@H](Cc1ccccc1)C(=O)N[C@H](C(=O)N[C@H](C(=O)N1CCC[C@H]1C(=O)N[C@@H](CC(C)C)C(=O)N[C@@H](CC(C)C)C(=O)N[C@@H](CC(C)C)C(=O)N[C@@H](CC(C)C)C(=O)N[C@@H](CC(=O)O)C(=O)N[C@@H](CC(C)C)C(=O)N[C@@H](C)C(=O)N[C@@H](CC(C)C)C(=O)N[C@@H](CC(C)C)C(=O)N[C@H](C(=O)N[C@@H](CC(=O)O)C(=O)N[C@@H](C)C(=O)N[C@@H](CC(=O)O)C(=O)N[C@@H](CCC(=O)O)C(=O)NCC(=O)N[C@H](C(=O)O)[C@@H](C)O)C(C)C)[C@@H](C)O)[C@@H](C)O [WT, reference compound]",State of the peptide in aqueous solution (solubility / aggregation),unfolded and monomeric
